Measurements reported in ChEMBL document CHEMBL3352209, “Chroman-4-one- and chromone-based sirtuin 2 inhibitors with antiproliferative properties in cancer cells” (J Med Chem, 2014).
Active and inactive are the calls of the source. No cut-off for these calls is given here.

Experiments:
[1] = molecular target: T1, NAD-dependent protein deacetylase sirtuin-2 (Homo sapiens, UniProt Q8IXJ6); experiment: Inhibition of recombinant GST-tagged sirtuin-2 (unknown origin) using KI179 as substrate after 1 hr by fluorescence assay
T1 sequence (Q8IXJ6 whole entry): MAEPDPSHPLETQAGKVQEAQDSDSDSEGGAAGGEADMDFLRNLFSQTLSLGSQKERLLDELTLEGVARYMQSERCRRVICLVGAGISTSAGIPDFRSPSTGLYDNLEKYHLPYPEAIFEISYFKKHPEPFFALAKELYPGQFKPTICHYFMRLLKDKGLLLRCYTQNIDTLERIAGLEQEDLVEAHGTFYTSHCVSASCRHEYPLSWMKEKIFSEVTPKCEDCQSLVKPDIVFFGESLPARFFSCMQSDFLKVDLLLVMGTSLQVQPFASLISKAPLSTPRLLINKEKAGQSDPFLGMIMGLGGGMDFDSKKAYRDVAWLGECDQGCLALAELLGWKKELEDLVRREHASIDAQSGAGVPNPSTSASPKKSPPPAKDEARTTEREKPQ
Method in brief: (§1)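 Recombinant GST-SIRT2 with Fluor de Lys KI179 acetyl-peptide at 0.7 Km (Km 198 μM) and NAD+ at 0.9 Km in HDAC buffer with 1 mg/mL BSA. Compound in DMSO (5% v/v) preincubated 5 min at room temperature, enzyme added, 1 h at 37 °C; developer plus 2 mM nicotinamide 45 min at 37 °C; fluorescence ex 370/em 460 nm. Single-point inhibition at 200 μM, n = 3; IC50 with 95% CI where inhibition >80%.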

[2] = molecular target: T2, NAD-dependent protein deacetylase sirtuin-2 (Homo sapiens) (UniProt Q8IXJ6); experiment: Inhibition of recombinant GST-tagged sirtuin-2 (unknown origin) using KI179 as substrate at 200 uM after 1 hr by fluorescence assay; method in brief: as §1
T2 sequence (whole entry): T1 sequence (Q8IXJ6 whole entry)

[3] = molecular target: T2, NAD-dependent protein deacetylase sirtuin-2 (Homo sapiens); experiment: Inhibition of sirtuin-2 (unknown origin) by SIRTainty assay in presence of NAD+; settings: concentration not given here
Method in brief: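 SIRT2 run in the SIRTainty kit, which uses nicotinamidase to detect nicotinamide released from NAD+, with and without NAD+. Fluorescence ex 405/em 460 nm, given as percent inhibition of the NAD+-dependent signal.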

[4] = molecular target: T2, NAD-dependent protein deacetylase sirtuin-2 (Homo sapiens); experiment: Inhibition of SIRT2 in human MCF7 cells assessed as alpha-tubulin acetylation after 6 to 18 hrs by Western blotting analysis; format: cell-based
Method in brief: (§2)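 MCF-7 cells seeded 10⁵/well, dosed 24 h later with compound plus 40 nM Trichostatin A, or 0.5% DMSO, for 6 or 18 h. Lysates separated by SDS-PAGE and blotted with acetylated α-tubulin and total α-tubulin mouse monoclonals, HRP anti-mouse and ECL detection; mean ± SEM of three independent experiments.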

MCF7 [5] = experiment: Cell cycle arrest in human MCF7 cells assessed as accumulation at G1/G0 phase at 100 uM after 18 hrs by propidium iodide staining-based flow cytometry; format: functional
Method in brief: (§3)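 A549 or MCF-7 cells seeded 0.6 × 10⁶/well 6 h before exposure to compound or 0.5% DMSO vehicle for 18 h. DNA content measured by propidium iodide staining and flow cytometry, giving percent of cells in G1/G0, S and G2/M; mean ± SEM of two to four independent experiments; one-way ANOVA with Tukey test.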

A549 [6] = experiment: Antiproliferative activity against human A549 cells at 1 to 100 uM after 48 hrs by sulforhodamine B assay; format: functional, cell-based
Method in brief: (§4)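 A549 and MCF-7 cells (DMEM, 10% FCS, penicillin/streptomycin, 37 °C, 5% CO2) seeded 3000 cells/well 24 h before dosing; 0–100 μM compound or 0.5% DMSO vehicle for 48 h (A549) or 72 h (MCF-7). Growth read by sulforhodamine B staining; mean ± SEM of two to three independent experiments; ANOVA with Tukey test.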

A549 [7] = experiment: Induction of apoptosis in human A549 cells at 100 uM after 18 hrs by propidium iodide staining-based flow cytometry; format: functional, cell-based
MCF7 [8] = experiment: Antiproliferative activity against human MCF7 cells at 1 to 100 uM after 72 hrs by sulforhodamine B assay; format: functional, cell-based; method in brief: as §4
A549 [9] = experiment: Cell cycle arrest in human A549 cells assessed as accumulation at G1/G0 phase at 100 uM after 18 hrs by propidium iodide staining-based flow cytometry; format: functional; method in brief: as §3
MCF7 [10] = experiment: Induction of apoptosis in human MCF7 cells at 100 uM after 18 hrs by propidium iodide staining-based flow cytometry; format: functional, cell-based
[11] = molecular target: T2, NAD-dependent protein deacetylase sirtuin-2 (Homo sapiens); experiment: Inhibition of SIRT2 in human MCF7 cells assessed as alpha-tubulin acetylation at 50 to 100 uM after 18 hrs by Western blotting analysis; format: cell-based; method in brief: as §2
A549 [12] = experiment: Cell cycle arrest in human A549 cells assessed as reduction in G2 phase at 100 uM after 18 hrs by propidium iodide staining-based flow cytometry; format: functional; method in brief: as §3
MCF7 [13] = experiment: Antiproliferative activity against human MCF7 cells at 10 uM after 72 hrs by sulforhodamine B assay
MCF7 [14] = experiment: Antiproliferative activity against human MCF7 cells at >=50 uM after 48 hrs by sulforhodamine B assay; format: functional, cell-based
A549 [15] = experiment: Induction of apoptosis in human A549 cells at 50 uM after 18 hrs by propidium iodide staining-based flow cytometry; format: functional, cell-based
MCF7 [16] = experiment: Cytotoxicity against human MCF7 cells at 100 uM after 18 hrs; format: cell-based; settings: mcf7, 18 h
[17] = molecular target: T2, NAD-dependent protein deacetylase sirtuin-2 (Homo sapiens); settings: MCF7, 25 to 100 uM
A549 [18] = experiment: Antiproliferative activity against human A549 cells at 10 uM after 48 hrs by sulforhodamine B assay; format: functional, cell-based
A549 [19] = experiment: Antiproliferative activity against human A549 cells at >=50 uM after 48 hrs by sulforhodamine B assay; format: functional, cell-based
MCF7 [20] = experiment: Cell cycle arrest in human MCF7 cells assessed as accumulation at G1/G0 phase at 50 uM after 18 hrs by propidium iodide staining-based flow cytometry; format: functional; method in brief: as §3
A549 [21] = experiment: Cell cycle arrest in human A549 cells assessed as accumulation at G1/G0 phase at 50 uM after 18 hrs by propidium iodide staining-based flow cytometry; format: functional; method in brief: as §3
MCF7 [22] = experiment: Induction of apoptosis in human MCF7 cells at 50 uM after 18 hrs by propidium iodide staining-based flow cytometry; format: functional, cell-based

Work on `CC(=O)Nc1c(CCc2ccccc2)oc2c(Br)cc(Cl)cc2c1=O` yielded an IC50 [1] of 28.7 µM and an inhibition [2] of 81%.
With `N#Cc1c(CCc2ccccc2)oc2c(Br)cc(Cl)cc2c1=O` the inhibition [2] was 50%.
Molecule `O=C1CC(CCCN2CCOCC2)Oc2c(Br)cc(Cl)cc21` (stereo unspecified) has an inhibition [3] of 17%.
Molecule `O=C(CCCC1CC(=O)c2cc(Cl)cc(Br)c2O1)NCc1ccccc1` (stereo unspecified) has an inhibition [2] of 39%.
`COC(=O)CCC1CC(=O)c2cc(Cl)cc(Br)c2O1` (stereo unspecified) was tested, and the IC50 [1] was 9.6 µM and the inhibition [2] was 80%.
With `CNC(=O)CCCC1CC(=O)c2cc(Cl)cc(Br)c2O1` (stereo unspecified) the inhibition [2] was 39%.
In the case of `N/C=C1\C(=O)c2cc(Cl)cc(Br)c2OC1CCc1ccccc1` (stereo unspecified), the inhibition [2] is reported as 76%.
`O=C1CC(CCc2ccncc2)Oc2c(Br)cc(Cl)cc21` (stereo unspecified) showed an inhibition [2] of 73%.
`O=C1CC(CCCCCO)Oc2c(Br)cc(Cl)cc21` (stereo unspecified) gave an inhibition [2] of 67%.
With `COCCOCC1CC(=O)c2cc(Cl)cc(Br)c2O1` (stereo unspecified) the inhibition [2] was 33%.
With `CC(C)NC(=O)CCCC1CC(=O)c2cc(Cl)cc(Br)c2O1` (stereo unspecified) the inhibition [2] was 23%.
With `O=C1CC(CCCCO)Oc2c(Br)cc(Cl)cc21` (stereo unspecified) the inhibition [2] was 52%.
`Cc1noc(CCC2CC(=O)c3cc(Cl)cc(Br)c3O2)n1` (stereo unspecified) was tested, and the inhibition [4] was “Dose-dependent effect”, the IC50 [1] was 12.2 µM and the Activity (MCF7 [5]) was “Active”. The “growth inhibition (GI)” value (A549 [6]) was “Active”, the Activity (A549 [7]) was “inactive” and the “growth inhibition (GI)” value (MCF7 [8]) was “Active”. The Activity (A549 [9]) was “Active”, the Activity (MCF7 [10]) was “inactive” and the inhibition [11] was “Active”. The inhibition [2] was 77% and the Activity (A549 [12]) was “Active”.
Molecule `Cc1noc(CCCC2CC(=O)c3cc(Cl)cc(Br)c3O2)n1` (stereo unspecified) has an inhibition [2] of 49%.
Work on `O=C(O)CCCC1CC(=O)c2cc(Cl)cc(Br)c2O1` (stereo unspecified) yielded an inhibition [2] of 7.6%.
`COC(=O)CCCC1CC(=O)c2cc(Cl)cc(Br)c2O1` (stereo unspecified) showed an IC50 [1] of 2 µM and an inhibition [2] of 90%.
Work on `CCCCCC1CC(=O)c2cc(Br)ccc2O1` (stereo unspecified) yielded an inhibition [2] of 69%.
For `O=C1CC(CCCN2CCCCC2)Oc2c(Br)cc(Cl)cc21` (stereo unspecified), the inhibition [3] was 40%.
For `O=C1CC(CCc2cccnc2)Oc2c(Br)cc(Cl)cc21` (stereo unspecified), the inhibition [4] was “Dose-dependent effect”, the “growth inhibition (GI)” value (MCF7 [13]) was “Active” and the IC50 [1] was 3.7 µM. The “growth inhibition (GI)” value (MCF7 [14]) was “Active”, the Activity (A549 [15]) was “inactive” and the Activity (MCF7 [16]) was “Toxic”. The “growth inhibition (GI)” value (A549 [6]) was “Active”, the inhibition [17] was “Active” and the “growth inhibition (GI)” value (MCF7 [8]) was “Active”. For the same molecule, the “growth inhibition (GI)” value (A549 [18]) was “Active”, the “growth inhibition (GI)” value (A549 [19]) was “Active” and the Activity (MCF7 [20]) was “Active”. The inhibition [2] was 86%, the Activity (A549 [21]) was “Active” and the Activity (MCF7 [22]) was “inactive”.
Molecule `O=C1CC(CCc2ccc3[nH]c(=O)ccc3c2)Oc2c(Br)cc(Cl)cc21` (stereo unspecified) has an inhibition [2] of 59%.
Molecule `O=C1CC(CCc2ccc3ncccc3c2)Oc2c(Br)cc(Cl)cc21` (stereo unspecified) has an inhibition [2] of 56%.
`Nc1c(CCc2ccccc2)oc2c(Br)cc(Cl)cc2c1=O` was tested, and the inhibition [2] was 79%.
Molecule `O=C1CC(CCCO)Oc2c(Br)cc(Cl)cc21` (stereo unspecified) has an inhibition [2] of 18%.
Molecule `CNC(=O)CCC1CC(=O)c2cc(Cl)cc(Br)c2O1` (stereo unspecified) has an inhibition [2] of 0.2%.
With `O=C1CC(CCc2ccccn2)Oc2c(Br)cc(Cl)cc21` (stereo unspecified) the inhibition [2] was 74%.
`O=C(O)CCC1CC(=O)c2cc(Cl)cc(Br)c2O1` (stereo unspecified) showed an inhibition [2] of 6.8%.
Work on `CN(C)C(=O)CCCC1CC(=O)c2cc(Cl)cc(Br)c2O1` (stereo unspecified) yielded an inhibition [2] of 53%.
`CCCCCC1CC(=O)c2cc(Br)cc(Cl)c2O1` (stereo unspecified) showed an IC50 [1] of 1.8 µM and an inhibition [2] of 96%.
